IC50 data for 15 compounds are collected here from ChEMBL document CHEMBL2385024, “Antiviral alkaloids produced by the mangrove-derived fungus Cladosporium sp. PJX-41” (J Nat Prod, 2013).

This experiment concerns Influenza A virus. Nature of the experiment: Antiviral activity against Influenza A virus H1N1 infected in dog MDCK cells after 48 hrs by CPE inhibition assay. In kind it is functional, organism-based. In a few lines:
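CPE-inhibition format against influenza A (H1N1), with ribavirin run in parallel as the positive control; activity is expressed as IC50.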

The structures appear in SMILES notation.

As to `CC(C)=C1NC(=O)[C@@H](C[C@]2(O)c3ccccc3N3C(=O)[C@H](C)N[C@H]32)n2c1nc1ccccc1c2=O`, the IC50 was 82 µM. For `O=C1N[C@H]2c3[nH]c4ccccc4c3C[C@@H]1n1c2nc2ccccc2c1=O` the value was over 200 µM; for `O=C1N[C@@H](O)c2nc3ccccc3c(=O)n2[C@@H]1Cc1c[nH]c2ccccc12`, 100 µM; for `O=C1NC(=O)[C@@H](Cc2c[nH]c3ccccc23)n2c1nc1ccccc1c2=O`, 100 µM. `O=C1NC(=O)[C@H](Cc2c[nH]c3ccccc23)n2c1nc1ccccc1c2=O` had an IC50 of 85 µM.

In the case of `CC(C)=C1NC(=O)[C@@H](C[C@]2(O)c3ccccc3N3C(=O)C(C)(C)N[C@H]32)n2c1nc1ccccc1c2=O`, the IC50 was determined as 100 µM.

Compound `CC(=O)O[C@@H](c1nc2ccccc2c(=O)n1[C@@H]1C[C@]2(OC1=O)c1ccccc1N1C(=O)C(C)(C)N(O)[C@H]12)C(C)C` showed an IC50 of 100 µM.

With `O=C1N[C@@H]2c3nc4ccccc4c(=O)n3[C@H]1CC21c2ccccc2N2C(=O)[C@@H]3CCCN3[C@H]21` (stereo not given in full), half-maximal inhibition (IC50) was put at 82 µM. The figure for `O=C1NCc2nc3ccccc3c(=O)n2[C@@H]1Cc1c[nH]c2ccccc12` is 100 µM; for `CC(C)[C@H]1NC(=O)[C@@H](C[C@]2(O)C(=O)Nc3ccccc32)n2c1nc1ccccc1c2=O` [CLADOQUINAZOLINE] it is 100 µM; for `CC(=O)O[C@H](c1nc2ccccc2c(=O)n1[C@@H]1C[C@]2(OC1=O)c1ccccc1N1C(=O)[C@H](C)N[C@H]12)C(C)C` [DEOXYNORTRYPTOQUIVALINE] it is 87 µM. The compound `CC(=O)O[C@H](c1nc2ccccc2c(=O)n1[C@@H]1C[C@]2(OC1=O)c1ccccc1N1C(=O)C(C)(C)N[C@H]12)C(C)C` [DEOXYTRYPTOQUIVALINE] had an IC50 of 85 µM. This IC50 and that of the compound before are within 1.5-fold of each other. For `CC(C)[C@@H]1NC(=O)[C@@H](C[C@]2(O)C(=O)Nc3ccccc32)n2c1nc1ccccc1c2=O` [EPI-CLADOQUINAZOLINE] the value was 100 µM; for `NC(=O)c1ncn([C@@H]2O[C@H](CO)[C@@H](O)[C@H]2O)n1` [RIBAVIRIN], 87 µM.

For the compound `CC(=O)O[C@H](c1nc2ccccc2c(=O)n1[C@@H]1C[C@]2(OC1=O)c1ccccc1N1C(=O)C(C)(C)N(O)[C@H]12)C(C)C` [TRYPTOQUIVALINE], it took 89 µM to reach half-maximal inhibition (IC50).
